Data taken from ChEMBL document CHEMBL1811814, “Synthesis and evaluation of indole, pyrazole, chromone and pyrimidine based conjugates for tumor growth inhibitory activities--development of highly efficacious cytotoxic agents” (Eur J Med Chem, 2010).

What was measured:
Format in all cases: functional
Set-up in all cases: scale not given: the % may be the effect or the level left
[1] = system: OVCAR-3; experiment: Growth inhibition of human OVCAR3 cells assessed tumor cell growth at 10^-5 M
Outline: (§1)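 NCI 60-human-tumor-cell-line panel screen. Each compound was tested at a single concentration of 10^-5 M, and percent growth of tumor cells was recorded for each cell line. Growth inhibition was expressed from these percent-growth values.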

[2] = system: SNB-75; experiment: Growth inhibition of human SNB75 cells assessed tumor cell growth at 10^-5 M
Outline: (§2)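 Single-dose screen at 10^-5 M across the 60 human tumor cell line panel, run to NCI standards. The value is the percent growth of each cell line in the presence of compound. Compounds active at this dose moved on to five-concentration testing (10^-4 to 10^-8 M).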

[3] = system: SNB-19; experiment: Growth inhibition of human SNB19 cells assessed tumor cell growth at 10^-5 M; outline: as §2
[4] = system: NCI-H522; experiment: Growth inhibition of human NCI-H522 cells assessed tumor cell growth at 10^-5 M; outline: as §1
[5] = system: COLO 205; experiment: Growth inhibition of human COLO205 cells assessed tumor cell growth at 10^-5 M; outline: as §1
[6] = system: UACC-62; experiment: Growth inhibition of human UACC62 cells assessed tumor cell growth at 10^-5 M; outline: as §2
[7] = Growth inhibition of human Hs 578T cells assessed tumor cell growth at 10^-5 M; outline: as §1
[8] = system: MOLT-4; experiment: Growth inhibition of human MOLT4 cells assessed tumor cell growth at 10^-5 M; outline: as §1
[9] = system: NCI-H460; experiment: Growth inhibition of human NCI-H460 cells assessed tumor cell growth at 10^-5 M; outline: as §1
[10] = system: UO-31; experiment: Growth inhibition of human UO31 cells assessed tumor cell growth at 10^-5 M; outline: as §2
[11] = system: SF-268; experiment: Growth inhibition of human SF268 cells assessed tumor cell growth at 10^-5 M; outline: as §1
[12] = system: SK-MEL-2; experiment: Growth inhibition of human SK-MEL-2 cells assessed tumor cell growth at 10^-5 M; outline: as §1
[13] = system: K562; experiment: Growth inhibition of human K562 cells assessed tumor cell growth at 10^-5 M; outline: as §1
[14] = system: CCRF-CEM; experiment: Growth inhibition of human CCRF-CEM cells assessed tumor cell growth at 10^-5 M; outline: as §1
[15] = system: HL-60(TB); experiment: Growth inhibition of human HL-60(TB) cells assessed tumor cell growth at 10^-5 M
Outline: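 HL-60(TB), part of the 60-line panel, tested at a single concentration of 10^-5 M. The read-out is percent tumor cell growth relative to untreated growth.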

[16] = system: Malme-3M; experiment: Growth inhibition of human MALME-3M cells assessed tumor cell growth at 10^-5 M; outline: as §1
[17] = system: RXF 393; experiment: Growth inhibition of human RXF393 cells assessed tumor cell growth at 10^-5 M; outline: as §1
[18] = system: NCI-H322M; experiment: Growth inhibition of human NCI-H322M cells assessed tumor cell growth at 10^-5 M; outline: as §1
[19] = system: OVCAR-4; experiment: Growth inhibition of human OVCAR4 cells assessed tumor cell growth at 10^-5 M; outline: as §1
[20] = system: HOP-92; experiment: Growth inhibition of human HOP92 cells assessed tumor cell growth at 10^-5 M; outline: as §1
[21] = system: MDA-MB-468; experiment: Growth inhibition of human MDA-MB-468 cells assessed tumor cell growth at 10^-5 M; outline: as §1
[22] = system: HOP-62; experiment: Growth inhibition of human HOP62 cells assessed tumor cell growth at 10^-5 M; outline: as §1
[23] = system: NCI-H23; experiment: Growth inhibition of human NCI-H23 cells assessed tumor cell growth at 10^-5 M; outline: as §1
[24] = system: EKVX; experiment: Growth inhibition of human EKVX cells assessed tumor cell growth at 10^-5 M; outline: as §1
[25] = system: M14; experiment: Growth inhibition of human M14 cells assessed tumor cell growth at 10^-5 M; outline: as §1
[26] = system: HCT-116; experiment: Growth inhibition of human HCT116 cells assessed tumor cell growth at 10^-5 M; outline: as §1
[27] = system: U-251; experiment: Growth inhibition of human U251 cells assessed tumor cell growth at 10^-5 M; outline: as §2
[28] = system: A498; experiment: Growth inhibition of human A498 cells assessed tumor cell growth at 10^-5 M; outline: as §1
[29] = system: SK-MEL-28; experiment: Growth inhibition of human SK-MEL-28 cells assessed tumor cell growth at 10^-5 M; outline: as §1
[30] = system: SF-539; experiment: Growth inhibition of human SF539 cells assessed tumor cell growth at 10^-5 M; outline: as §1
[31] = system: DU-145; experiment: Growth inhibition of human DU145 cells assessed tumor cell growth at 10^-5 M; outline: as §1
[32] = system: BT-549; experiment: Growth inhibition of human BT549 cells assessed tumor cell growth at 10^-5 M; outline: as §1
[33] = system: SK-MEL-5; experiment: Growth inhibition of human SK-MEL-5 cells assessed tumor cell growth at 10^-5 M; outline: as §1
[34] = system: HCT-15; experiment: Growth inhibition of human HCT15 cells assessed tumor cell growth at 10^-5 M; outline: as §1
[35] = system: OVCAR-8; experiment: Growth inhibition of human OVCAR8 cells assessed tumor cell growth at 10^-5 M; outline: as §1
[36] = system: TK-10; experiment: Growth inhibition of human TK10 cells assessed tumor cell growth at 10^-5 M; outline: as §2
[37] = system: SN12C; experiment: Growth inhibition of human SN12C cells assessed tumor cell growth at 10^-5 M; outline: as §1
[38] = system: A549; experiment: Growth inhibition of human A549 cells assessed tumor cell growth at 10^-5 M; outline: as §1
[39] = system: IGROV-1; experiment: Growth inhibition of human IGROV1 cells assessed tumor cell growth at 10^-5 M; outline: as §1
[40] = system: SF-295; experiment: Growth inhibition of human SF295 cells assessed tumor cell growth at 10^-5 M; outline: as §1
[41] = Growth inhibition of human […] cells assessed tumor cell growth at 10^-5 M; outline: as §1
[42] = system: SW-620; experiment: Growth inhibition of human SW620 cells assessed tumor cell growth at 10^-5 M; outline: as §2
[43] = system: KM12; experiment: Growth inhibition of human KM12 cells assessed tumor cell growth at 10^-5 M; outline: as §1
[44] = system: HT-29; experiment: Growth inhibition of human HT-29 cells assessed tumor cell growth at 10^-5 M; outline: as §1
[45] = system: ACHN; experiment: Growth inhibition of human ACHN cells assessed tumor cell growth at 10^-5 M; outline: as §1
[46] = system: UACC-257; experiment: Growth inhibition of human UACC257 cells assessed tumor cell growth at 10^-5 M; outline: as §2
[47] = system: MDA-MB-435; experiment: Growth inhibition of human MDA-MB-435 cells assessed tumor cell growth at 10^-5 M; outline: as §1
[48] = system: MCF7; experiment: Growth inhibition of human MCF7 cells assessed tumor cell growth at 10^-5 M; outline: as §1
[49] = system: CAKI-1; experiment: Growth inhibition of human Caki1 cells assessed tumor cell growth at 10^-5 M; outline: as §1
[50] = system: OVCAR-5; experiment: Growth inhibition of human OVCAR5 cells assessed tumor cell growth at 10^-5 M; outline: as §1
[51] = system: PC-3; experiment: Growth inhibition of human PC3 cells assessed tumor cell growth at 10^-5 M; outline: as §1
[52] = system: 786-0; experiment: Growth inhibition of human 786-0 cells assessed tumor cell growth at 10^-5 M; outline: as §1
[53] = system: NCI/ADR-RES; experiment: Growth inhibition of human NCI/ADR-RES cells assessed tumor cell growth at 10^-5 M; outline: as §1
[54] = system: NCI-H226; experiment: Growth inhibition of human NCI-H226 cells assessed tumor cell growth at 10^-5 M; outline: as §1
[55] = system: LOX IMVI; experiment: Growth inhibition of human LOXIMVI cells assessed tumor cell growth at 10^-5 M; outline: as §1
[56] = system: SK-OV-3; experiment: Growth inhibition of human SKOV3 cells assessed tumor cell growth at 10^-5 M; outline: as §1
[57] = system: MDA-MB-231; experiment: Growth inhibition of human MDA-MB-231 cells assessed tumor cell growth at 10^-5 M; outline: as §1
[58] = system: T47D; experiment: Growth inhibition of human T47D cells assessed tumor cell growth at 10^-5 M; outline: as §2
[59] = system: HCC 2998; experiment: Growth inhibition of human HCC2998 cells assessed tumor cell growth at 10^-5 M; outline: as §1

O=C1Nc2ccccc2/C1=C/c1cn(C(=O)c2ccc(Cl)cc2)c2ccccc12
Activity [1]: 98.7% | Activity [2]: 87.7% | Activity [3]: 99% | Activity [4]: 85.5% | Activity [5]: 58.2% | Activity [6]: 89.3% | Activity [7]: 106% | Activity [8]: 109.3% | Activity [9]: 107.2% | Activity [10]: 74.6% | Activity [11]: 99.8% | Activity [12]: 119.8% | Activity [13]: 85.6% | Activity [14]: 104.1% | Activity [15]: 150.1% | Activity [16]: 117.8% | Activity [17]: 129.9% | Activity [18]: 126.5% | Activity [19]: 78.2% | Activity [20]: 99.3% | Activity [21]: 97.6% | Activity [22]: 110.7% | Activity [23]: 90.8% | Activity [24]: 58.9% | Activity [25]: 102.4% | Activity [26]: 91.5% | Activity [27]: 99.4% | Activity [28]: 116.3% | Activity [29]: 92.9% | Activity [30]: 99.3% | Activity [31]: 118.1% | Activity [32]: 96.4% | Activity [33]: 97.6% | Activity [34]: 92% | Activity [35]: 95% | Activity [36]: 130% | Activity [37]: 95.4% | Activity [38]: 101.2% | Activity [39]: 72.6% | Activity [40]: 114.3% | Activity [41]: 74.5% | Activity [42]: 102.4% | Activity [43]: 40.8% | Activity [44]: 110% | Activity [45]: 102.9% | Activity [46]: 99.6% | Activity [47]: 109.9% | Activity [48]: 59% | Activity [49]: 59% | Activity [50]: 110.2% | Activity [51]: 95.6% | Activity [52]: 111.4% | Activity [53]: 104.2% | Activity [54]: 92.3% | Activity [55]: 100% | Activity [56]: 103.8% | Activity [57]: 77.7%

C=CCn1cc(/C=C2\C(=O)N(c3c(Cl)cccc3Cl)c3ccccc32)c2ccccc21
Activity [1]: 88.2% | Activity [2]: 71.5% | Activity [3]: 97.4% | Activity [4]: 88.3% | Activity [5]: 111.6% | Activity [6]: 68.7% | Activity [7]: 86.4% | Activity [8]: 71.8% | Activity [9]: 64.8% | Activity [10]: 56.7% | Activity [11]: 77.4% | Activity [12]: 102.6% | Activity [13]: 53.6% | Activity [15]: 93.4% | Activity [16]: 96.3% | Activity [17]: 93.3% | Activity [18]: 96.2% | Activity [19]: 79.1% | Activity [20]: 72.1% | Activity [21]: 93.3% | Activity [22]: 78.4% | Activity [23]: 83.7% | Activity [24]: 80.5% | Activity [25]: 84.7% | Activity [26]: 44.8% | Activity [27]: 63.1% | Activity [28]: 107.5% | Activity [29]: 109.8% | Activity [30]: 92.2% | Activity [31]: 101.7% | Activity [32]: 127.4% | Activity [33]: 72.6% | Activity [34]: 48.8% | Activity [35]: 90.7% | Activity [36]: 100.4% | Activity [37]: 94.9% | Activity [38]: 95.2% | Activity [39]: 66.4% | Activity [40]: 95.1% | Activity [41]: 86.7% | Activity [42]: 86.9% | Activity [58]: 63.9% | Activity [43]: 83.7% | Activity [44]: 85.4% | Activity [45]: 80.5% | Activity [46]: 116% | Activity [47]: 100.8% | Activity [48]: 89.3% | Activity [49]: 60.9% | Activity [50]: 98.9% | Activity [51]: 58.2% | Activity [52]: 86.2% | Activity [53]: 84.6% | Activity [59]: 92.3% | Activity [54]: 87% | Activity [55]: 69.8% | Activity [56]: 98.2% | Activity [57]: 83.4%
